{"source": "PubChem BioAssay AID743247", "about": "(Broad Institute, 2014)", "note": "Several values for one entry are separate records, joined by “and”; a condition that tells them apart may be missing. Equal values may be shown once. About 300 (0.086%) of roughly 350,000 compounds were called active.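 Rule for the calls: active = mean inhibition across replicates of 30% or more, regardless of how many single replicates reach that level; inconclusive = mean under 30% yet at least half of replicates reach 30%; inactive = the rest.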 The list comes from a sample in which actives are over-represented; it also holds similar structures and randomly drawn compounds."}
{"assay": "inhibitors of fibronectin matrix deposition, primary screen, AH1F cells, Alexa488-fibronectin fluorescence, plate reader (AID 743247);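 note: positive control wells lacked labelled fibronectin entirely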", "conditions": "AH1F fibroblasts, overnight, at 12.6 µM, stronger effect = higher value", "method_in_brief": "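Material: AH1F fibroblast monolayer depositing Alexa488-labelled fibronectin into matrix / Amount: 10000 AH1F cells per well / Signal: fluorescence 485/525 nm / Medium: DMEM, 2% serum / Compound: single dose, pinned / Incubation: 1 h cell adhesion before compound, then overnight fibronectin incubation / Reagent: Alexa488-FN, 24 nM final / Read-out: inhibition of fibronectin deposition signal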"}
{"smiles": "COc1ccccc1NC(=O)N1[C@@H]2CNC[C@H]1C2c1ccc(-c2ccccc2C)cc1", "note": "(stereo partly specified)", "inhibition": "-3.3% (inactive)"}
{"smiles": "CCC(=O)Nc1ccc2c(c1)C(=O)N(C)C[C@@H](OC)[C@@H](C)CN(C(=O)CN(C)C)[C@@H](C)CO2", "inhibition": "2.05% (inactive)"}
{"smiles": "NC(=O)C1(Nc2ccccc2Cl)CCCC1", "inhibition": "-0.504% (inactive)"}
{"smiles": "O=C(COC(=O)c1ccccc1)Nc1ccccc1Sc1ccccc1", "inhibition": "-7.06% (inactive)"}
{"smiles": "CC[C@@H]1CC=CC[C@H](C)Oc2ccccc2C(=O)N(C)[C@H](Cc2ccccc2)C(=O)N1", "note": "(mixture of isomers)", "inhibition": "-1.05% (inactive)"}
{"smiles": "C[C@@H]1CCCCO[C@H](CN(C)C)[C@H](C)CN([C@@H](C)CO)C(=O)c2cc(NS(=O)(=O)c3cn(C)cn3)ccc2O1", "inhibition": "-0.203% (inactive)"}
{"smiles": "CCS(=O)(=O)Nc1ccc2c(c1)C(=O)N(C)[C@@H]1CC[C@@H](CC(=O)NC)O[C@H]1CO2", "inhibition": "6.61% (inactive)"}
{"smiles": "CO[C@H]1CN(C)C(=O)c2ccc(NC(=O)C3CCC3)cc2OC[C@H](C)NC[C@@H]1C", "inhibition": "4.29% (inactive)"}
{"smiles": "COc1ccc(NC(=O)N2C[C@H](O)COC[C@H]3O[C@@H](CC(=O)N4CCN(C)CC4)CC[C@@H]32)cc1", "inhibition": "-2.89% (inactive)"}
{"smiles": "O=C(C[C@@H]1CC[C@H](NC(=O)C2CCC2)[C@@H](CO)O1)NC1CCCCC1", "inhibition": "-5.05% (inactive)"}
{"smiles": "CNC[C@@H]1Oc2ccc(NC(C)=O)cc2CC(=O)N(C)C[C@@H]1C", "inhibition": "-0.299% (inactive)"}
{"smiles": "C[C@@H]1CC=CC[C@@H](c2ccccc2)NC(=O)[C@H](C)N(C)C(=O)c2ccccc2O1", "note": "(mixture of isomers)", "inhibition": "-2.82% (inactive)"}
{"smiles": "CO[C@H]1CN(C)C(=O)c2cc(NC(=O)NC(C)C)ccc2OC[C@@H](C)NC[C@@H]1C", "inhibition": "-16.2% (inactive)"}
{"smiles": "O=C(Nc1nc(-c2ccncc2)cs1)C1COc2ccccc2O1", "note": "(stereo unspecified)", "inhibition": "30.8% (active)"}
{"smiles": "CC(C)NC(=O)N[C@H]1CC[C@H](CC(=O)NCCCN(C)C)O[C@H]1CO", "inhibition": "-22.3% (inactive)"}
{"smiles": "CNC[C@H]1Oc2ncccc2C(=O)N(C)C[C@@H]1C", "inhibition": "3.59% (inactive)"}
{"smiles": "NC(c1ccccc1)c1csc(NC(=O)Nc2cccc(C(F)(F)F)c2)n1", "note": "(stereo unspecified)", "inhibition": "0.914% (inactive)"}
{"smiles": "COc1ccc2c3c([nH]c2c1)[C@@H](CO)N(C)CC31CCN(S(=O)(=O)c2ccc(C)cc2)CC1", "inhibition": "3.31% (inactive)"}
{"smiles": "CC(=O)NC[C@H]1[C@H](c2ccc(C3=CCCCC3)cc2)[C@@H](CO)N1C(=O)NC(C)C", "inhibition": "-4.24% (inactive)"}
{"smiles": "C[C@@H]1CN([C@H](C)CO)C(=O)c2c(c3ccccc3n2C)-c2ccccc2CO[C@@H]1CN(C)Cc1ccccc1C(F)(F)F", "inhibition": "3.35% (inactive)"}
{"smiles": "CN(C)CC(=O)N1CC2(C1)[C@H](c1ccccc1)[C@H](CO)N2C(=O)C1CC1", "inhibition": "-3.48% (inactive)"}
{"smiles": "O=C(NC[C@@H]1[C@@H](c2ccccc2)[C@@H](CO)N1Cc1ccccn1)C1CCC1", "inhibition": "-14.4% (inactive)"}
{"smiles": "C/C(=N/NC(=O)C1COc2ccccc2O1)c1ccco1", "note": "(stereo unspecified)", "inhibition": "-7.65% (inactive)"}
{"smiles": "CCC(=O)N1CC2(C1)[C@@H](c1ccccc1)[C@H](CO)N2CC1CCOCC1", "inhibition": "-2.08% (inactive)"}
{"smiles": "O=C(C[C@H]1C=C[C@@H](NC(=O)c2ccc(F)cc2)[C@@H](CO)O1)NCCc1ccncc1", "inhibition": "10.9% (inactive)"}
{"smiles": "C[C@@H]1CCCCO[C@H](CN(C)C(=O)c2ccccc2)[C@@H](C)CN([C@H](C)CO)C(=O)c2cc(NC(=O)c3ccccc3)ccc2O1", "inhibition": "7% (inactive)"}
{"smiles": "C[C@@H]1CC=CC[C@@H](c2ccccc2)NC(=O)[C@@H](Cc2ccccc2)N(C)C(=O)c2ccccc2O1", "note": "(mixture of isomers)", "inhibition": "15.9% (inactive)"}
{"smiles": "CCC(=O)N(C)C[C@H]1Oc2ncc(-c3ccc(C)cc3)cc2C(=O)N([C@@H](C)CO)C[C@@H]1C", "inhibition": "-13% (inactive)"}
{"smiles": "CNC[C@@H]1Oc2ccc(N(C)C)cc2CC(=O)N(C)C[C@@H]1C", "inhibition": "2.18% (inactive)"}
{"smiles": "O=C(Cc1ccncc1)N1CC[C@@H]2[C@@H](CO)Nc3ccc(C4=CCCCC4)cc3[C@@H]21", "inhibition": "-5.08% (inactive)"}
{"smiles": "CCCC(=O)Nc1ccc2c(c1)OC[C@H](C)N(C(=O)CC)C[C@H](C)[C@@H](OC)CN(C)C2=O", "inhibition": "-4.46% (inactive)"}
{"smiles": "CCc1nc2c(OCCOc3ccccc3)cccn2c1N(C)C(=O)c1ccc(OC)cc1", "inhibition": "5.55% (inactive)"}
{"smiles": "C[C@H]1CN([C@@H](C)CO)C(=O)c2c(c3ccccc3n2C)-c2ccccc2CO[C@@H]1CN(C)C(=O)Nc1ccnc(N2CCOCC2)c1", "inhibition": "4.14% (inactive)"}
{"smiles": "COc1ccc(-c2ccc3c(c2)[C@@H]2[C@@H](CCN2C(=O)NC2CCCC2)[C@@H](CO)N3C)cc1", "inhibition": "5.47% (inactive)"}
{"smiles": "C[C@@H]1COCc2cnnn2CC[C@H](Cc2ccccc2)C(=O)N1", "inhibition": "-8.72% (inactive)"}
{"smiles": "C[C@H]1CN(C)C(=O)c2cccc(N(C)C)c2O[C@@H]1CN(C)C", "inhibition": "-26.9% (inactive)"}
{"smiles": "CC(C)[C@@H]1COCc2cn(nn2)CC[C@@H](C)C(=O)N1", "inhibition": "-0.112% (inactive)"}
{"smiles": "Cc1cccc(-c2ccc(C3[C@H]4CNC[C@@H]3N4S(=O)(=O)c3ccccc3F)cc2)c1", "note": "(stereo partly specified)", "inhibition": "6.27% (inactive) and -0.776% (inactive)"}
{"smiles": "O=C(Nc1cc(F)ccc1F)N[C@H]1CC[C@H](CCn2cc(C3CCCC3)nn2)O[C@@H]1CO", "inhibition": "-1.92% (inactive)"}
{"smiles": "CC(C)NC(=O)N(C)C[C@H]1Oc2ccc(N(C)C)cc2CC(=O)N(C)C[C@@H]1C", "inhibition": "-2.09% (inactive)"}
{"smiles": "C[C@@H]1CC(=O)N[C@H](c2ccccc2)C/C=C\\C[C@H](c2ccccc2)NC1=O", "inhibition": "-9.6% (inactive)"}
{"smiles": "O=C(C[C@@H]1CC[C@@H](NS(=O)(=O)c2ccc(F)cc2)[C@@H](CO)O1)NCCc1ccncc1", "inhibition": "-5.79% (inactive)"}
{"smiles": "COc1cccc(C(=O)Nc2ccc3c(c2)OC[C@H](C)NC[C@H](C)[C@H](OC)CN(C)C3=O)c1", "inhibition": "3.33% (inactive)"}
{"smiles": "CC(C)NC(=O)Nc1ccc2c(c1)CC(=O)N(C)C[C@@H](C)[C@@H](CN(C)C(=O)OC(C)(C)C)O2", "inhibition": "-1.15% (inactive)"}
{"smiles": "O=C1CCC(=O)N[C@H](c2ccccc2)C/C=C\\CCN1", "inhibition": "-1.16% (inactive)"}
{"smiles": "COc1ccc2c3c(n(C)c2c1)[C@H](CO)N(Cc1ccc(F)cc1)CC31CCN(C)CC1", "inhibition": "8.27% (inactive)"}
{"smiles": "C[C@@H]1COCc2cn(nn2)CC[C@H](C)C(=O)N1", "inhibition": "-2.55% (inactive)"}
{"smiles": "COc1ccccc1NC(=O)N[C@H]1C=C[C@@H](CC(=O)N[C@@H](C)c2ccccc2)O[C@@H]1CO", "inhibition": "-15.6% (inactive)"}
{"smiles": "C[C@@H]1CN(C)C(=O)c2cccc(N(C)C)c2O[C@H]1CN(C)S(C)(=O)=O", "inhibition": "-2.39% (inactive)"}
{"smiles": "COc1cccc(NC(=O)Nc2ccc3c(c2)OC[C@@H](C)NC[C@@H](C)[C@H](OC)CN(C)C3=O)c1", "inhibition": "-4.31% (inactive)"}
{"smiles": "C[C@@H]1CN(C)C(=O)c2cc([N+](=O)[O-])ccc2O[C@@H]1CN(C)C(=O)OC(C)(C)C", "inhibition": "-15.7% (inactive)"}
{"smiles": "COc1ccc([C@@H]2C/C=C\\C[C@@H](c3ccc4c(c3)OCO4)NC(=O)CCC(=O)N2)c(OC)c1", "inhibition": "8.56% (inactive)"}
{"smiles": "C=C(C)C[C@H]1CCn2cc(nn2)COCCNC1=O", "inhibition": "-4.67% (inactive)"}
{"smiles": "COc1ccc2c3c(n(C)c2c1)[C@H](CO)N(C(C)=O)CC31CN(Cc2ccc(Cl)cc2)C1", "inhibition": "9.57% (inactive)"}
{"smiles": "CN1c2ccc(-c3cccc(C#N)c3)cc2[C@@H]2[C@@H](CCN2C(=O)NC2CCCCC2)[C@@H]1CO", "inhibition": "-3.13% (inactive)"}
{"smiles": "C[C@@H]1CC=CC[C@H](c2ccc(F)cc2)NC(=O)[C@@H](Cc2ccccc2)N(C)C(=O)c2ccccc2O1", "note": "(mixture of isomers)", "inhibition": "7.06% (inactive)"}
{"smiles": "c1ccc(-c2ccc(C3[C@@H]4CN(Cc5cccnc5)C[C@H]3N4)cc2)cc1", "note": "(stereo partly specified)", "inhibition": "-4.82% (inactive) and -10.1% (inactive)"}
{"smiles": "COCC(=O)N1CC2(CN(S(C)(=O)=O)C2)c2c(n(C)c3cc(OC)ccc23)[C@@H]1CO", "inhibition": "-4.29% (inactive)"}
{"smiles": "Cc1cccc(-n2ncc(Cl)c(Cl)c2=O)c1", "inhibition": "51.7% (active)"}
{"smiles": "COC(=O)C[C@H]1CC[C@@H]2[C@@H](COc3ccc(NC(=O)Nc4ccc(Cl)cc4)cc3C(=O)N2C)O1", "inhibition": "-17.5% (inactive)"}
{"smiles": "C[C@@H](NC(=O)C[C@@H]1C[C@H]2c3cc(NC(=O)C4CCC4)ccc3O[C@H]2[C@@H](CO)O1)c1ccccc1", "inhibition": "17.4% (inactive)"}
{"smiles": "Cc1cccc(-n2ncc3c(=O)[nH]c(SCC(=O)Nc4cc(C)on4)nc32)c1", "inhibition": "-0.734% (inactive)"}
{"smiles": "O=C(Nc1ccccc1Cl)/C(Cl)=C(\\Cl)S(=O)c1ccccc1", "note": "(stereo unspecified)", "inhibition": "41.6% (active)"}
{"smiles": "COCC(=O)N(C)C[C@H]1[C@@H](c2ccccc2)[C@H](CO)N1C(=O)Cc1ccncc1", "inhibition": "-3.58% (inactive)"}
{"smiles": "O=C(C1CCC1)N1CC[C@H]2[C@H](CO)Nc3ccc(-c4cccc(F)c4)cc3[C@H]21", "inhibition": "-4.67% (inactive)"}
{"smiles": "O=C(OCc1ccc(-c2ccccc2)cc1)c1cccc(O)c1", "inhibition": "7.52% (inactive)"}
{"smiles": "CO[C@@H]1CN(C)C(=O)c2cc(NC(=O)C3CC3)ccc2OC[C@@H](C)N(C(=O)NC(C)C)C[C@@H]1C", "inhibition": "-0.851% (inactive)"}
{"smiles": "CC(C)NC(=O)N(C)C[C@H]1Oc2ccc(N)cc2C(=O)N(C)C[C@@H]1C", "inhibition": "0.428% (inactive)"}
{"smiles": "CC(=O)N1C[C@@H]2C(c3ccccc3)[C@H](C1)N2Cc1ccc(F)cc1", "note": "(stereo partly specified)", "inhibition": "-14.1% (inactive) and 0.287% (inactive)"}
{"smiles": "Cc1ccc(Nc2nnc(SCc3ccccc3)s2)cc1", "inhibition": "30.3% (active)"}
{"smiles": "CCCNC(=O)C[C@H]1CC[C@@H]2[C@H](COc3ccc(NC(=O)c4ccc(OC)cc4)cc3C(=O)N2C)O1", "inhibition": "10.3% (inactive)"}
